Source: PubChem
TAG inh – inhibitors of triacylglycerol accumulation, primary screen, cell-based, uHTS, fluorescence, H9c2; H9c2 cells, Nile Red lipid (TAG) fluorescence; cells loaded with 200 µM oleic acid; 230,000 tested, 0.66% active; inhibition, % at 12.5 µM;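 active means pattern-corrected inhibition of lipid staining of at least 50% with the nuclear-stain viability signal not falling by more than 50%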;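 further: 0% = DMSO wells and 100% = triacsin C control wells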
Calb FLC – C. albicans growth inhibition with fluconazole, primary screen, CaCi-2 strain, Alamar Blue fluorescence | AID 1979, 2009 | 300,000 tested, 0.57% active | growth inhibition, % (no concentration beside the values) | C. albicans CaCi-2 + fluconazole, 48 h;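 active means growth inhibition above about 58% in most replicates, limit read from the data, passing the limit was not always enough; inconclusive means exactly half the replicates above a set limit; inactive means most replicates below a set limit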;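 further: all wells also contain fluconazole at 8 µg/ml as a sub-toxic cotreatment; 0% = median of DMSO wells and 100% = median of geldanamycin control wells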
MC4R barr agon – MC4R agonists recruiting beta-arrestin, primary screen, cell-based, luminescence, agonist arm of biased-ligand search; Melanocortin receptor 4 (Homo sapiens), P32245; U2OS MC4R beta-arrestin complementation; percent of melanotan II response, DMSO zero; 360,000 tested, 0.98% active; activation, % at 8.9 µM;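 active means activation above a per-plate cutoff, the mean activation of sample wells on that plate plus 3 SD, cut at about 8% in these data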
Target sequence (P32245 whole entry, looked up): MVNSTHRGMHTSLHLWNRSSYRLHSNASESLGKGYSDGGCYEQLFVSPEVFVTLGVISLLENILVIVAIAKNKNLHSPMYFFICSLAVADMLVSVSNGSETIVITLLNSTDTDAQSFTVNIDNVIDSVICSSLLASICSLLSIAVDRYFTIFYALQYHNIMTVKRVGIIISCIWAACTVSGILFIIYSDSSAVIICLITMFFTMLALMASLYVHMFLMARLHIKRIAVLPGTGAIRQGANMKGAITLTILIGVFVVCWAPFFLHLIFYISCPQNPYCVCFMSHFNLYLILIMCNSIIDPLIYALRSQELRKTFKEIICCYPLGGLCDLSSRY
MC4R antag cAMP – MC4R antagonists of cAMP signaling, primary screen, cell-based, TR-FRET, antagonist arm of biased-ligand search; Melanocortin receptor 4 (Homo sapiens), P32245; MC4R-expressing cells, MTII-stimulated cAMP, LANCE TR-FRET; inhibition, % at 6.5 µM; 360,000 tested, 0.48% active;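 active means inhibition above its plate's cutoff, the mean of tested wells on that plate plus 3 SD, cut at about 29% in these data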;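 further: 0% = Melanotan II alone and 100% = Melanotan II plus saturating MCL0020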
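System: U2OS cells stably expressing human melanocortin 4 receptor (MC4R). Reagent: Melanotan II challenge after compound preincubation. Doses: 6.5 µM. Times: 30-min compound, 1-h challenge, 1-h detection, room temperature. Measured by: TR-FRET with Eu-cAMP and labeled anti-cAMP, 671 nm. Replicates: singlicate.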
Efflux pump mplx – inhibitors of Candida efflux pumps in yeast, primary screen, S. cerevisiae, Nile Red, multiplex. AID 485275, 2010. S. cerevisiae Candida pump triplex. inhibition, % at 10 µM. 330,000 tested, 0.44% active;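 active means plate passing quality check with inhibition over a set limit, or well fluorescence over plate mean plus 4 SD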;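 further: Nile Red retained in pooled yeast measured as flow cytometry median fluorescence; 0% = buffer negative control and 100% = Enniatin B positive control; higher means more Nile Red kept so more efflux inhibition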
GalR3 antagonist – GalR3 antagonists in HEK293 cells, primary screen, cell-based, fluorescence readout; HEK293 GalR3-CNG cAMP membrane potential fluorescence; galR3 body fused to GalR1 C-terminus; Galanin receptor type 3 (Homo sapiens), O60755; AID 651719, 2012; inhibition, % at 3 µM; 360,000 tested, 0.44% active;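 active means inhibition above the screen-wide average plus 3 SD, cut at about 13% in these data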;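 further: forskolin and galanin both at EC90 stimulate the cells; cAMP rise reported by CNG channel membrane potential dye signal; 0% = forskolin plus galanin with DMSO and 100% = forskolin alone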
Target sequence (O60755 1-299 limits assumed): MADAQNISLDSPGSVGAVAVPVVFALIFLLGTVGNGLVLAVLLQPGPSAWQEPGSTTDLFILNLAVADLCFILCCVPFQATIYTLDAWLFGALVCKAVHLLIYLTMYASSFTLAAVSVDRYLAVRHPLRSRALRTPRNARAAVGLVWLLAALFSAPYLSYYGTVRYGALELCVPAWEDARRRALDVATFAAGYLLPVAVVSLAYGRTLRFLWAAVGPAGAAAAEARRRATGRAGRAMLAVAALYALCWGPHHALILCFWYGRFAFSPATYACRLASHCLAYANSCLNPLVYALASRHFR
MC4R barr ag – MC4R beta-arrestin agonists, retest, confirmation, cell-based, luminescence, U2OS; activation, % at 8.9 µM; U2OS MC4R beta-arrestin recruitment; scaled DMSO 0%, Melanotan II 100%; shares compounds with MC4R barr agon; 2,400 tested, 31% active;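 active means mean activation across replicates above the hit cutoff set in the earlier primary screen, cut at about 8% in these data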
MOR DOR agonist – agonists of MOR-DOR heterodimerization, counter-screen for MC4R biased agonist project, cell-based, luminescence | shares compounds with MC4R barr agon | activation, % at 9.2 µM | U2OS PathHunter beta-arrestin, beta-gal luminescence; percent of deltorphin B response, DMSO zero | 2,400 tested, 5.8% active;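 active means mean activation across replicates exceeds the hit threshold derived in the earlier primary screen, cut at about 18% in these data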;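 further: 100% = deltorphin B at 0.9 µM final and 0% = DMSO alone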
H9c2 TAG conf – triacylglycerol accumulation inhibitors, retest, confirmation, cell-based, single concentration, Nile Red fluorescence, H9c2 | inhibition, % at 12.5 µM | 990 tested, 71% active | shares compounds with TAG inh | H9c2 lipid accumulation; cells loaded with 200 µM oleic acid;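 active means mean inhibition across replicates of 40% or more; inactive means mean inhibition below 40%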;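 further: plate controls were DMSO only wells for no effect and Triacsin C treated wells for full effect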
GalR3 antag conf – GalR3 antagonist hit confirmation, cell-based, fluorescence, triplicate; shares compounds with GalR3 antagonist; HEK293 GalR3 CNG cAMP biosensor, membrane potential fluorescence; galR3 fused to GalR1 carboxy tail; challenged with forskolin and galanin at EC90; inhibition, % at 3 µM; 1,600 tested, 59% active;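 active means inhibition above the primary screen's cutoff, the mean inhibition of all screened compounds plus 3 SD, cut at about 13% in these data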;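 further: 0% = forskolin plus galanin and 100% = forskolin alone with DMSO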
HEK-CNG parental – nonspecific cAMP agonists in parental HEK-CNG cells, counter-screen for GalR3 antagonist project, cell-based, fluorescence, high throughput; AID 652268, 2013; activation, % at 3 µM; HEK293-CNG parental cells, cAMP membrane potential fluorescence; normalised: DMSO wells 0%, forskolin wells 100%; 1,600 tested, 10% active; shares compounds with GalR3 antagonist; in the data active means activation above about 1.3%
* marks the source's active call; other numbers are inactive results; ? = inconclusive; · = no result shown. An excerpt weighted towards active compounds, which were near 2.9% of everything screened.

SMILES	TAG inh	Calb FLC	MC4R barr agon	MC4R antag cAMP	Efflux pump mplx	GalR3 antagonist	MC4R barr ag	MOR DOR agonist	H9c2 TAG conf	others
O=C(NC(Cc1nn[nH]n1)C(=O)OCc1ccccc1)OCc1ccccc1 (stereo not given)	-10.8	·	-0.6	-3.0	·	-4.5	·	·	·
CC(C)(C)OC(=O)N[C@@H]1C=CC(=O)C1	·	·	·	·	·	-4.2	·	·	·
COC(=O)[C@@]1(Cc2ccc(F)cc2)[C@H]2c3cc(C(=O)N4CCCC4)n(CCCNc4ncc(C(F)(F)F)cc4Cl)c3C[C@H]2CN1C(=O)c1ccccc1	77.8*	2.0	-1.0	3.4	0.3	·	·	·	98.4*
OCCCn1c(C2CCCN2c2nc(-c3ccc(Cl)cc3)cs2)nc2cc(Cl)c(N3CCCCC3)cc21 (stereo not given)	62.1*	0.0	-1.6	0.6	-0.1	-2.4	·	·	56.0*
Cc1nc2scc(-c3cccs3)c2c(=O)[nH]1	·	?	-1.3	2.9	-0.2	-7.0	·	·	·
NS(=O)(=O)c1ccc(NC(=S)N2CCN(c3ccc(Cl)c(Cl)c3)CC2)cc1	·	10.9	11.6*	-2.7	0.6	20.8*	-2.6	3.0	·	GalR3 antag conf=36.7*;HEK-CNG parental=-1.9
CCc1ccc(/C=N/NC(=O)c2cc(C3CC3)nc3ccc(Br)cc23)s1	60.4*	-0.5	-1.9	-14.9	-0.1	-0.3	·	·	40.4*
CC(CC(=O)Nc1ccc2c(c1)c(=O)n(C)n2-c1ccc2ccccc2c1)C(F)(F)F (stereo not given)	54.6*	·	9.7*	-22.4	·	-6.1	-2.1	5.4	44.1*
O=C(CN(CCc1ccccc1)S(=O)(=O)c1ccc(Cl)cc1)N/N=C/c1ccc2c(c1)OCO2	·	-2.4	24.6*	7.0	-0.2	13.2*	7.4	5.1	·	GalR3 antag conf=-1.8;HEK-CNG parental=1.9*
CCN1/C(=C/c2ccc3cc(C)cc(C)c3[n+]2CC)Sc2cc(C)ccc21	-94.8	·	45.0*	-14.0	·	48.5*	87.1*	13.9	·	GalR3 antag conf=57.7*;HEK-CNG parental=9.7*
CCN1CCN(Cc2ccc(NC(=O)c3cc(NC(=O)c4cncc(-c5cccs5)c4)cc(OC)c3)cc2C(F)(F)F)CC1	57.1*	15.5	-1.0	5.7	-0.1	-1.7	·	·	43.6*
CCCC(=O)N(Cc1cc2cc(OC)ccc2[nH]c1=O)c1ccccc1OC	-2.1	·	-1.7	6.7	·	-8.5	·	·	·
CC(=O)Nc1ccc(C(=O)NNS(=O)(=O)c2ccc(C)cc2)cc1	·	-7.2	-1.4	0.1	0.3	-3.8	·	·	·
C[C@H](CO)N1C[C@H](C)[C@H](CN(C)C(=O)Nc2ccc(F)cc2)OCc2ccccc2-c2c(n(C)c3ccccc23)C1=O	-7.0	·	0.3	11.8	·	-1.9	·	·	·
CCOC(=O)CCc1cccc2c1CCC2=O	·	-1.1	-1.5	-0.5	0.0	·	·	·	·	GalR3 antag conf=4.5;HEK-CNG parental=0.5
CC1(C)CC2(CC(c3ccc(F)cc3)c3ccc(O)cc3O2)NC(=S)N1 (stereo not given)	-1.7	5.8	-2.2	0.7	0.1	1.2	·	·	·
CCCCOc1ccc(CSC2=NCCN2)cc1[N+](=O)[O-]	56.3*	-44.7	3.0	-8.6	0.1	-5.4	·	·	68.7*
COc1ccc(-c2csc(NC(=O)c3ccccc3NS(=O)(=O)c3ccc(F)c(F)c3)n2)cc1	-0.5	44.8	15.1*	18.6	-0.1	91.5*	3.8	2.7	·	GalR3 antag conf=106.1*;HEK-CNG parental=-0.9
O=C(C1CCCCC1)N1C[C@@H](O)[C@H](n2cc(C3CC3)nn2)C[C@@H]1c1ccccc1	6.1	·	1.5	-0.8	·	1.4	·	·	·
COC(=O)c1c(NC(C)=O)sc2c1CCN(Cc1ccccc1)C2	1.4	3.8	1.9	11.9	0.4	·	·	·	·
CC(C)n1cc(/C=C2/NC(=O)N(c3cccc(Cl)c3)C2=O)c2ccccc21	54.8*	7.2	1.4	-0.5	-0.1	-9.1	·	·	23.5
COc1ccc(Nc2oc(-c3ccc(Cl)cc3)nc2C#N)cc1	54.4*	11.7	18.0*	-11.9	-0.1	-3.3	3.3	8.0	52.1*
CC(C)(C)c1nnc(NC(=O)CCS(=O)(=O)Cc2ccccc2)s1	·	70.1	0.1	16.8	-0.1	-8.3	·	·	·
O=C(O)c1cccc(-n2cccc2/C=C2\NC(=O)N(Cc3ccc(F)cc3)C2=O)c1	0.9	30.1	0.4	-3.1	0.0	-0.1	·	·	·
CCN(CC)CCCNc1nc2cc(OC)c(OC)cc2c2nc(-c3ccccc3)nn12	60.6*	?	-0.3	-5.1	-0.2	-4.4	·	·	36.0
COc1ccc(-c2ccc3oc(-c4ccc(OC)cc4)c(C#CCO)c3c2)cc1	-35.8	-6.9	17.6*	13.8	-0.1	95.0*	14.9*	5.1	·	GalR3 antag conf=109.5*;HEK-CNG parental=-1.2
Cc1cc(OCC(=O)OCC(=O)NC2CCS(=O)(=O)C2)ccc1Cl (stereo not given)	-6.6	·	-0.6	3.4	·	-3.3	·	·	·
COc1ccc(-c2cnc3c(NC(C)=O)cc(-c4ccccc4OC)cn23)cc1OC	2.2	·	22.1*	-27.6	·	13.2*	25.2*	2.4	·	GalR3 antag conf=18.3*;HEK-CNG parental=0.4
Nc1ccccc1C#Cc1ccccc1	52.6*	0.4	-0.1	10.8	·	-5.9	·	·	53.6*
CN(C)S(=O)(=O)Nc1ccc2c(c1)Cc1ccccc1-2	·	-3.5	1.8	0.0	-0.1	-2.4	·	·	·
